Columns and labels:
Canis familiaris [1] = assay: Antihypertensive activity by the increase in the vertebral blood flow in anesthetized dogs expressed as duration of half of the maximum change in blood flow.; assay type: functional, Canis lupus familiaris
Procedure, shortened: (§1)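 Anesthetized dogs; compounds given intraarterially. Vertebral blood flow recorded, and a dose-response curve built from peak responses. Potency given as ratio to diltiazem, calculated from the dose-response curves. Half duration is the time, in minutes, that blood flow stays at one-half of the maximum change.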

Canis familiaris [2] = species on record: Canis familiaris; assay: Antihypertensive activity expressed as the ratio of the potency evaluated by increased vertebral blood flow (VBF) to that of diltiazem.; assay type: functional, Canis lupus familiaris; procedure, shortened: as §1
Cavia porcellus [3] = species on record: Cavia porcellus; assay: Increase in the coronary blood flow (CBF) was determined in isolated guinea pig heart at a dose of 30 ug/heart; assay type: functional, Artery
Procedure, shortened: (§2)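 Hartley guinea pig hearts perfused by the Langendorff method with modified Locke-Ringer solution containing defibrinated rabbit blood, at 40 cm H2O and 29 ± 1 °C. Compounds in saline injected into the aortic cannula at 3, 10, 30 or 100 μg/heart. Coronary flow measured by drop counter; graded by the lowest dose giving an increase of at least 0.5 mL/min.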

Cavia porcellus [4] = species on record: Cavia porcellus; assay: Increase in the coronary blood flow (CBF) was determined in isolated guinea pig heart at a dose of 100 ug/heart; assay type: functional; procedure, shortened: as §2
Rattus norvegicus [5] = assay: Hypotensive activity in SHR (spontaneously hypertensive rats) expressed as change in blood pressure(mmHg) after 4 hr dosing at a concentration of 30 mg/kg; assay type: functional
Procedure, shortened: (§3)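 Male spontaneously hypertensive rats, fasted 20 h. Compounds dissolved in deionized water and given orally (30 mg/kg; some at 100 mg/kg). Blood pressure measured by tail-cuff in conscious animals. Change (mmHg) taken from the predosing value at 1 and 4 h, or 1 and 5 h, after dosing. N = 3-6.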

Rattus norvegicus [6] = assay: Change in blood pressure in spontaneously hypertensive rats 1 hr following 30 mg/kg p.o.; assay type: functional; conditions: route oral; procedure, shortened: as §3

Compound | Half duration (Canis familiaris [1]) [min] | Potency ratio (Canis familiaris [2]) | Increase in CBF (Cavia porcellus [3]) [mL/min] | Increase in CBF (Cavia porcellus [4]) [mL/min] | Change in blood pressure (Rattus norvegicus [5]) [delta mmHg] | Change in blood pressure (Rattus norvegicus [6]) [delta mmHg] | Change in blood pressure (Rattus norvegicus [5]; 30 mg/kg) [delta mmHg] | Change in blood pressure (Rattus norvegicus [6]; 30 mg/kg) [delta mmHg]
Cc1ccc(C2Sc3cc(Cl)ccc3N(CCN(C)C)C(=O)C2OC(=O)c2ccc(Cl)cc2[N+](=O)[O-])cc1 (stereo not drawn) | 140 | 0.02 |  |  |  |  |  | 
CCCCNC(=O)OC1C(=O)N(CCN(C)C)c2ccc(Cl)cc2SC1c1ccc(OC)cc1 (stereo not drawn) | 76 | 0.31 | >0.5 |  |  |  |  | 
COc1ccc(C2Sc3cc(Cl)ccc3N(CCN(C)C)C(=O)C2OC(=O)c2ccc(C)cc2)cc1 (stereo not drawn) | 140 | 0.33 |  |  |  |  |  | 
COc1ccc(C2Sc3cc(F)ccc3N(CCN(C)C)C(=O)C2OC(=O)c2ccc([N+](=O)[O-])cc2)cc1 (stereo not drawn) | 48 | 0.35 | >0.5 |  |  |  |  | 
Cc1ccc(C2Sc3cc(Cl)ccc3N(CCN(C)C)C(=O)C2O)cc1 (stereo not drawn) | 31 | 0.52 |  |  |  |  |  | 
CCOC(=O)OC1C(=O)N(CCN(C)C)c2ccc(F)cc2SC1c1ccc(OC)cc1 (stereo not drawn) | 33 | 0.16 |  | >0.5 |  |  |  | 
COc1ccc(C2Sc3cc(F)ccc3N(CCN(C)C)C(=O)C2OC(=O)c2ccc(C)cc2)cc1 (stereo not drawn) | 62 | 0.26 |  |  |  |  |  | 
CCCN(C)CCN1C(=O)C(O)C(c2ccc(OC)cc2)Sc2cc(Cl)ccc21 (stereo not drawn) | 35 | 0.24 |  | >0.5 | -27.3 | -20 |  | 
C#CCN(C)CCN1C(=O)C(O)C(c2ccc(OC)cc2)Sc2cc(Cl)ccc21 (stereo not drawn) | 28 | 0.06 |  |  |  |  |  | 
COc1ccc(C2Sc3cc(Cl)ccc3N(CCN(C)C)C(=O)C2OC(=O)c2ccc([N+](=O)[O-])cc2)cc1 (stereo not drawn) | 75 | 0.05 |  | >0.5 |  |  |  | 
Cc1ccc(C2Sc3cc(Cl)ccc3N(CCN(C)C)C(=O)C2OC(=O)c2ccc([N+](=O)[O-])cc2)cc1 (stereo not drawn) | 84 | 0.08 |  |  |  |  |  | 
Cc1ccc(C2Sc3cc(Cl)ccc3N(CCN(C)C)C(=O)C2OC(=O)c2ccc([N+](=O)[O-])cc2Cl)cc1 (stereo not drawn) | 156 | 0.05 |  |  |  |  |  | 
CCN(C)CCN1C(=O)C(O)C(c2ccc(OC)cc2)Sc2cc(Cl)ccc21 (stereo not drawn) | 38 | 0.28 |  | >0.5 | -39.3 | -21.3 |  | 
CC(=O)OC1C(=O)N(CCN(C)C)c2ccc(Cl)cc2SC1c1ccc(C)cc1 (stereo not drawn) | 61 | 0.37 |  |  |  |  |  | 
CCN(CC)CCN1C(=O)C(OC(C)=O)C(c2ccc(OC)cc2)Sc2cc(Cl)ccc21 (stereo not drawn) | 48 | 0.55 |  | >0.5 |  |  |  | 
COc1ccc(C2Sc3cc(F)ccc3N(CCN(C)C)C(=O)C2O)cc1.Cl (stereo not drawn) | 40 | 0.37 |  | >0.5 |  |  |  | 
COc1ccc(C2Sc3c(ccc(Cl)c3Cl)N(CCN(C)C)C(=O)C2OC(C)=O)cc1.Cl (stereo not drawn) | 156 | 0.35 |  | >0.5 |  |  |  | 
COc1ccc(C2Sc3cc(F)ccc3N(CCN(C)C)C(=O)C2OC(C)=O)cc1.Cl (stereo not drawn) | 71 | 0.37 |  | >0.5 | -50 | -64 |  | 
COc1ccc(C2Sc3cc(Cl)ccc3N(CCN(C)C)C(=O)C2O)cc1.Cl (stereo not drawn) | 39 | 0.76 |  | >0.5 |  |  |  | 
COc1ccc(C2Sc3c(Cl)cccc3N(CCN(C)C)C(=O)C2O)cc1.Cl (stereo not drawn) | 52 | 0.91 | >0.5 |  |  |  |  | 
COc1ccc(C2Sc3cc(Cl)c(Cl)cc3N(CCN(C)C)C(=O)C2O)cc1.Cl (stereo not drawn) | 36 | 0.29 |  | >0.5 |  |  |  | 

Compound | Half duration (Canis familiaris [1]) [min] | Potency ratio (Canis familiaris [2]) | Increase in CBF (Cavia porcellus [3]) [mL/min] | Increase in CBF (Cavia porcellus [4]) [mL/min] | Change in blood pressure (Rattus norvegicus [5]) [delta mmHg] | Change in blood pressure (Rattus norvegicus [6]) [delta mmHg] | Change in blood pressure (Rattus norvegicus [5]; 30 mg/kg) [delta mmHg] | Change in blood pressure (Rattus norvegicus [6]; 30 mg/kg) [delta mmHg]
COc1ccc(C2Sc3cccc(Cl)c3N(CCN(C)C)C(=O)C2OC(C)=O)cc1.Cl (stereo not drawn) | 53 | 0.62 |  | >0.5 | -13.7 | -22 |  | 
COc1ccc(C2Sc3c(F)cccc3N(CCN(C)C)C(=O)C2O)cc1.Cl (stereo not drawn) | 33 | 0.14 |  | >0.5 |  |  |  | 
COc1ccc(C2Sc3c(F)cccc3N(CCN(C)C)C(=O)C2OC(C)=O)cc1.Cl (stereo not drawn) | 43 | 0.34 |  | >0.5 | -60.3 | -39 |  | 
CCN(C)CCN1C(=O)C(OC)C(c2ccc(OC)cc2)Sc2cc(Cl)ccc21 (single isomer, unassigned; (+)) | 41 | 0.5 |  |  |  |  |  | 
COc1ccc(C2Sc3cc(Cl)ccc3N(CCN(C)C)C(=O)C2O)cc1 (single isomer, unassigned; (+)) | 46 | 0.94 |  | >0.5 |  |  | -51.7 | -13.3
CCCC(=O)OC1C(=O)N(CCN(C)C)c2ccc(Cl)cc2SC1c1ccc(OC)cc1 (single isomer, unassigned; (+)) | 41 | 0.8 |  |  | -28 | -30 |  | 
COc1ccc(C2Sc3ccc(Cl)cc3N(CCN(C)C)C(=O)C2O)cc1 (single isomer, unassigned; (+)) | 24 | 0.17 |  | <0.5 |  |  |  | 
CCN(CC)CCN1C(=O)C(O)C(c2ccc(OC)cc2)Sc2cc(Cl)ccc21 (single isomer, unassigned; (+)) | 31 | 0.32 |  | >0.5 |  |  |  | 
CCCCC(=O)OC1C(=O)N(CCN(C)C)c2ccc(Cl)cc2SC1c1ccc(OC)cc1 (single isomer, unassigned; (+)) | 42 | 0.67 |  |  | -39 | -46 |  | 
COc1ccc(C2Sc3cc(Cl)ccc3N(CCN(C)C)C(=O)C2OC(=O)c2ccc([N+](=O)[O-])cc2Cl)cc1 (single isomer, unassigned; (+)) | 118 | 0.08 |  | >0.5 |  |  |  | 
C=CCN(C)CCN1C(=O)C(O)C(c2ccc(OC)cc2)Sc2cc(Cl)ccc21 (single isomer, unassigned; (+)) | 34 | 0.23 |  |  |  |  |  | 
COc1ccc(C2Sc3ccc(Cl)cc3N(CCN(C)C)C(=O)C2OC(C)=O)cc1.Cl (single isomer, unassigned; (+)) | 29 | 0.93 |  | >0.5 |  |  |  | 
COc1ccc(C2Sc3cc(Cl)ccc3N(CCN(C)C)C(=O)C2OC(C)=O)cc1.Cl (single isomer, unassigned; (+)) |  | 1.7 |  |  |  |  | -68 | -86
COc1ccc(C2Sc3c(Cl)cccc3N(CCN(C)C)C(=O)C2OC(C)=O)cc1.Cl (single isomer, unassigned; (+)) | 74 | 0.83 |  |  | -54.3 | -73.7 |  | 
COc1ccc(C2Sc3cc(Cl)ccc3N(CCN(C)C)C(=O)C2O)cc1 (single isomer, unassigned; (-)) | 23 | 0.02 |  | <0.5 |  |  | -20 | 1
COc1ccc(C2Sc3c(Cl)cccc3N(CCN(C)C)C(=O)C2O)cc1 (single isomer, unassigned; (-)) | 21 | 0.02 |  | <0.5 |  |  |  | 
COc1ccc(C2Sc3cc(Cl)ccc3N(CCN(C)C)C(=O)C2OC(C)=O)cc1.Cl (single isomer, unassigned; (-)) | 36 | 0.06 |  | <0.5 |  |  | -22.7 | -6
COc1ccc(C2Sc3c(Cl)cccc3N(CCN(C)C)C(=O)C2OC(C)=O)cc1.Cl (single isomer, unassigned; (-)) | 22 | 0.06 |  | <0.5 |  |  |  | 
CCN(C)CCN1C(=O)C(OC(C)=O)C(c2ccc(OC)cc2)Sc2cc(Cl)ccc21 (stereo in doubt; 2o) | 60 | 0.74 |  |  |  |  |  | 
COc1ccc(C2Sc3cc(Cl)ccc3N(CCN(C)C)C(=O)C2OC(C)=O)cc1.Cl (stereo in doubt; 2w) | 31 | 0.01 |  |  |  |  |  | 
COc1ccc(C2Sc3ccc(Cl)cc3N(CCN(C)C)C(=O)C2OC(C)=O)cc1.Cl (stereo in doubt; (-)-2ll) | 12 | 0.03 |  | <0.5 |  |  |  | 
